Laboratory results taken from paper PMC4021451 (Journal of medicinal chemistry, 2012).

Assays:
[1] = Reversed-phase HPLC lipophilicity; format: physicochemical; conditions: RP-HPLC, C18, methanol/15 mM aqueous formic acid, extrapolated to 100% H2O, 25 °C
In short: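 Isocratic runs on a silica-based C18 column (4.6 mm × 250 mm), with methanol/15 mM aqueous formic acid from 5:95 to 50:50 depending on compound polarity. Flow 1.00 mL/min, UV 210 nm. […] Each compound ran at least twice in at least three mobile-phase compositions. log kw came from linear extrapolation of log k' versus methanol fraction.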

[2] = system: SW480 (colon adenocarcinoma) cells; test: MTT cytotoxicity assay, SW480 cells; format: cell-based, human; conditions: read-out: IC50 SW480, 96 h exposure, mean ± SD
In short: (§1)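 Cells were seeded in MEM at 1.5 × 10^3 (CH1), 4.0 × 10^3 (A549) or 2.5 × 10^3 (SW480) per well, given 24 h to resume exponential growth, then exposed to serial dilutions for 96 h. Medium was replaced with RPMI 1640 plus MTT in PBS (5 mg/mL solution) for 4 h, then DMSO. OD was read at 550 nm. At least three independent experiments were run, with triplicates per concentration.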

[3] = system: CH1 (ovarian carcinoma) cells; test: MTT cytotoxicity assay, CH1 cells; format: cell-based, human; conditions: read-out: IC50 CH1, 96 h exposure, mean ± SD
In short: as §1

[4] = system: A549 (non-small-cell lung carcinoma) cells; test: MTT cytotoxicity assay, A549 cells; format: cell-based, human; conditions: read-out: IC50 A549, 96 h exposure, mean ± SD
In short: as §1

[5] = system: A2780/cis cells (cisplatin-selected subline); test: EZ4U viability assay in resistance models, A2780/cis; format: cell-based; conditions: for IC50: read-out: IC50 A2780/cis, EZ4U assay, 96 h exposure
In short: (§2)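 Cells were seeded at 2 × 10^3 per well and allowed to recover for 24 h. Test compound was then added in growth medium and exposed for 96 h. Viable cell proportion was read with the EZ4U kit. Media, all with 10% FBS: SW1573 and 2R120 in DMEM, A2780 and A2780/cis in RPMI 1640, P31 in MEM. Cells were grown at 37 °C in 5% CO2.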

[6] = system: P31/cis cells (cisplatin-resistant subline); test: EZ4U viability assay in resistance models, P31/cis; format: cell-based; conditions: read-out: IC50 P31/cis, 96 h exposure
In short: as §2

P31 (mesothelioma) cells = test: EZ4U viability assay in resistance models, P31; format: cell-based; conditions: read-out: IC50 P31, 96 h exposure
In short: as §2

[7] = system: ABCC1-overexpressing 2R120 cells; test: EZ4U viability assay in resistance models, 2R120; format: cell-based, human; conditions: read-out: IC50 2R120, 96 h exposure
In short: as §2

[8] = system: SW1573 cells (chemosensitive parental non-small-cell lung cancer line); test: EZ4U viability assay in resistance models, SW1573; format: cell-based, human; conditions: read-out: IC50 SW1573, 96 h exposure
In short: as §2

A2780 cells = test: Total Pt uptake levels by ICP-MS; format: cell-based; conditions: 2 h drug exposure
In short: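 A2780 cells (4 × 10^5 per well) settled for 24 h, then were exposed to test compound for 2 h at 37 °C. After two ice-cold PBS washes, cells were lysed in tetramethylammonium hydroxide and diluted in 0.6 N HNO3. Pt was measured by ICP-MS against matrix-matched standards with 1 ppb indium internal standard and corrected for a cell-free blank well. Values are relative mean and SD from at least two independent experiments.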

[9] = system: A2780 (ovarian carcinoma) cells; test: EZ4U viability assay in resistance models, A2780; format: cell-based; conditions: read-out: IC50 A2780, 96 h exposure
In short: as §2

| Compound | log kw [1] | IC50 [2] | IC50 [3] | IC50 [4] | IC50 [5] | IC50 [6] | IC50 (P31 (mesothelioma) cells) | IC50 [7] | IC50 [8] | -fold resistance A2780/cis ([5]; A2780/cis versus A2780) | Cellular drug uptake (total Pt levels) (A2780 cells) | IC50 [9] |
| --- | --- | --- | --- | --- | --- | --- | --- | --- | --- | --- | --- | --- |
| (OC-6-54)-Dichlorido(N,N-dimethylethane-1,2-diamine)-hydroxidomethoxidoplatinum(IV) [1b] | 0.09 ± 0.01 | 40 ± 14 µM | 2.5 ± 0.2 µM | 73 ± 3 µM |  |  |  |  |  |  |  |  |
| N.N.[Cl][Pt][Cl] [cisplatin] |  | 3.5 ± 0.3 µM | 0.16 ± 0.03 µM |  | 3.7 ± 0.3 µM | > 20 µM | 4 ± 0.3 µM | > 20 µM | 6.5 ± 0.1 µM |  |  |  |
| CC(=O)[O-].CC(=O)[O-].N.NC1CCCCC1.[Cl-].[Cl-].[Pt+4] [satraplatin, (OC-6-43)-diacetatoamminedichlorido(cyclohexylamine)platinum(IV)] | 1.79 ± 0.01 |  |  |  | 5.7 ± 0.2 µM |  |  |  |  | 11.4 fold | enhanced drug uptake | 0.5 ± 0.3 µM |
